CCR6 antag = CCR6 receptor antagonists, primary screen, cell-based, CHO-K1, luminescence, beta-arrestin, uHTS | inhibition, % at 20 µM | C-C chemokine receptor type 6 (Homo sapiens), P51684 | CHO-K1 CCR6 PathHunter beta-arrestin, CCL20-stimulated | actives 0.49% (n = 340,000);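 active = compounds whose inhibition of the agonist-driven luminescence signal at 20 µM reaches about 50%, limit read from the data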;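 note: cells stimulated with CCL20 at 14 nM final; plate controls were DMSO with CCL20 for no effect and DMSO without agonist for full effect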
APJ antagonist = antagonists of human apelin receptor APJ, primary screen, CHO-K1 cells, beta-arrestin complementation, luminescence | P35414 | inhibition, % at 20 µM | AID 2521, 2010 | actives 0.32% (n = 330,000);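 active = inhibition above about 40% at 20 µM, limit read from the data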;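 note: cells challenged with 10 nM apelin-13 agonist together with compound; plate controls were apelin-13 plus DMSO wells for no effect and DMSO wells lacking apelin-13 for full effect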
Target sequence (P35414 whole entry, looked up): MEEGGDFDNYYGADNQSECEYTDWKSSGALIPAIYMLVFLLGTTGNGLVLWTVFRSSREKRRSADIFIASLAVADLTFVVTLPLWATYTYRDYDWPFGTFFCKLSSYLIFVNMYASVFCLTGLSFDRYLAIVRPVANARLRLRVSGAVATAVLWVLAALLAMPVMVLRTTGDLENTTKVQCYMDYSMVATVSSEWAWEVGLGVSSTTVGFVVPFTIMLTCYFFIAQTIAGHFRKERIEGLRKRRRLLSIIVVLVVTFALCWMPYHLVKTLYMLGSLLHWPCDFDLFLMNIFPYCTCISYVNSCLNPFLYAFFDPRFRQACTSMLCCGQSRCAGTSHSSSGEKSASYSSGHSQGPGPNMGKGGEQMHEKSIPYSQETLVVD
APJ ag = agonists of human apelin receptor APJ, primary screen, CHO-K1 cells, PathHunter beta-arrestin, luminescence; 0% DMSO wells, 100% apelin; actives 0.11% (n = 330,000); activation, % at 20 µM;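 active = activation more than six SD over the plate average, tested at 20 µM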;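 note: 0% = DMSO alone and 100% = apelin-13 at 10 nM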
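system = engineered CHO-K1 APJ arrestin reporter cells | input = 1000 cells per well | timing = overnight seeding, 90 min compound at 25 °C, 1 h detection | measured by = enzyme-fragment complementation luminescence | read-out = beta-arrestin recruitment to APJ as agonist activity, luminescent signal | control set = negative DMSO alone, positive Apelin-13 at 10 nM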
CXCR6 block = CXCR6 receptor inhibitors, primary screen, cell-based, beta-arrestin, luminescence, CHO-K1 PathHunter, 1536-well. C-X-C chemokine receptor type 6 (Homo sapiens), O00574. inhibition, % at 20 µM. actives 0.36% (n = 360,000). AID 602244, 2012; in the data active = inhibition above about 34%, passing the limit was not always enough;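 note: antagonist mode with CXCL16 agonist at 10 nM final; 0% = 10 nM CXCL16 with DMSO and 100% = unstimulated wells without agonist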
EBI2 block = EBI2 receptor antagonists, beta-arrestin recruitment, primary screen, cell-based, luminescence, 7a,25-OHC stimulation, uHTS. G-protein coupled receptor 183 (Homo sapiens), P32249. 7a,25-OHC stimulated. inhibition, % at 5 µM. actives 0.81% (n = 360,000). AID 651636, 2012; in the data active = inhibition above about 38%;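 note: enzyme fragment complementation signal reports receptor beta-arrestin coupling in cells; 0% = agonist plus DMSO wells and 100% = wells without agonist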
APJ antag conf = APJ antagonists blocking beta-arrestin recruitment, confirmation, cell-based, luminescence, single concentration, uHTS hits; actives 66% (n = 950); antagonist mode; shares compounds with APJ antagonist; AID 2766, 2010; inhibition, % at 20 µM; in the data active = inhibition above about 50%
CXCR6 confirm = CXCR6 receptor antagonists, confirmation, cell-based, single concentration, beta-arrestin, luminescence | CHO-K1 CXCR6 PathHunter beta-arrestin | shares compounds with CXCR6 block | inhibition, % at 20 µM | AID 602409, 2012 | actives 65% (n = 700);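 active = mean inhibition over four retests above 40%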;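 note: receptor stimulated with 10 nM CXCL16 agonist; beta-galactosidase fragment complementation upon beta-arrestin recruitment to receptor; plate controls were CXCL16 plus DMSO for no effect and DMSO without CXCL16 for full effect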
EBI2 conf = EBI2 antagonist hit retest, beta-arrestin, confirmation, cell-based, single concentration, luminescence, 7a,25-OHC stimulation; shares compounds with EBI2 block; 7a,25-OHC antagonism; inhibition, % at 5 µM; actives 29% (n = 2,400); AID 651997, 2013;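 active = inhibition of at least 50%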
EBI2 ag = EBI2 agonist activity of antagonist hits, confirmation, counter-screen for EBI2 antagonist project, cell-based, single concentration, agonist mode, luminescence. 2,400 tested, under 10 active. EBI2-expressing cells, 60 min; 0% vehicle, 100% 7α,25-dihydroxycholesterol control. activation, % at 5 µM. shares compounds with EBI2 block;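 active = activation of at least 50%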
bGal cs = E. coli beta-galactosidase enzyme inhibition, confirmation, counter-screen for EBI2 antagonist project, biochemical, luminescence, single concentration; shares compounds with EBI2 block; purified beta-galactosidase, luminescent Galacton Star, 15 min; inhibition, % at 5 µM; actives 1% (n = 2,400);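 active = replicate-average signal at least 3 plate SD below neutral wells, shown as high inhibition, flagging enzyme-inhibiting false positives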;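 note: 0% = DMSO wells with enzyme and 100% = wells lacking enzyme; higher means stronger loss of beta-gal luminescence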
Active calls of the source: *; . = no result given. Hits are enriched below; roughly 1.5% of the tested compounds scored in any of these assays.

SMILES	CCR6 antag	APJ antagonist	APJ ag	CXCR6 block	EBI2 block	APJ antag conf	CXCR6 confirm	others
O=C(COc1ccc([N+](=O)[O-])cc1)NCC(c1cccs1)N1CCOCC1 (stereo unspecified)	13	12	-6	4	3	.	.
NC(=O)c1ccccc1NCC(=O)c1ccc(Cl)cc1	105*	101*	-16	80*	16	136*	46*
CCn1c(=O)c([N+](=O)[O-])c(Cl)c2ccccc21	100*	94*	-8	102*	33	102*	96*
COc1ccc(-c2nnc3n2N=C(C)CS3)cc1	6	-11	-2	6	-11	.	.
CCOC(=O)C1=C(C2=CCCCC2)c2ccc(OC)cc2N(S(=O)(=O)C(F)(F)F)C1C(=O)OCC (stereo unspecified)	21	.	.	-2	2	.	.
O=C(/C=C/c1cccc(F)c1)Nc1cc(S(=O)(=O)N2CCOCC2)ccc1Cl	12	5	-1	-4	13	.	.
Cc1ccc(C(=O)N2CCN(c3ccc4c(c3)C3CC4CCN3C(=O)OCc3ccccc3)CC2)cc1 (stereo unspecified)	.	.	.	14	33	.	.
COCCOC(=O)c1c(NC(=O)CN2CCOCC2)sc(C(N)=O)c1C	-1	3	1	-7	-9	.	.
CCCOc1cccc(-c2cc(C(=O)N/N=C/c3ccccn3)c3ccccc3n2)c1	70*	48*	-12	57*	48*	54*	46*	EBI2 conf=61*;EBI2 ag=0;bGal cs=2
CCOC(=O)C1CCN(C(=O)COc2cccc(C)c2)CC1	9	-19	-6	2	11	.	.
COCCOC1CCN(C(=O)C2CCC(=O)N(CCc3ccccc3)C2)CC1 (stereo unspecified)	12	10	-4	2	9	.	.
COc1ccc(NC(=O)C2CCCN(C(=O)c3ccc(Cl)cc3)C2)cc1S(=O)(=O)N(C)C (stereo unspecified)	11	11	1	-3	2	.	.
O=C(NC(=S)NNC(=O)c1ccccc1O)c1cccs1	17	9	-4	12	-8	.	.
Cc1cc(-c2ccc(C)c(S(=O)(=O)Nc3cc(C)on3)c2)on1	-8	-2	5	-9	2	.	.
CC(=O)c1ccc(N2CCN(C(=O)COc3ccc4c(c3)CCC4)CC2)cc1	16	14	-6	-1	34	.	.
CCCC(=O)OCCNc1cc(Sc2nc3ccccc3[nH]2)c2nonc2c1[N+](=O)[O-]	118*	87*	-7	94*	7	126*	103*
C=CC[n+]1c(-c2ccc(Cl)cc2Cl)csc1Nc1c(C)n(C)n(-c2ccccc2)c1=O	82*	54*	-10	64*	39	87*	66*
Cn1c(=O)n(C)c2cc([N+](=O)[O-])c(N3CCN(C(=O)c4cccc(Cl)c4)CC3)cc21	65*	53*	-13	52*	27	84*	46*
CCC1=NN(C(=O)c2ccc([N+](=O)[O-])cc2)C(O)(c2ccccc2)C1 (stereo unspecified)	82*	45*	-10	64*	10	71*	42*
C/C(=N\NC(=O)c1ccc(F)cc1)c1ccccn1	80*	60*	-11	72*	64*	87*	86*	EBI2 conf=84*;EBI2 ag=-2;bGal cs=-10
CC(C)(C)OC(=O)N[C@@H](Cc1ccccc1)c1nnc(S(=O)(=O)Cc2ccccc2)o1	.	39	-8	.	.	.	.
O=[N+]([O-])c1c(Nc2ccc(O)cc2)cc(Cl)c2nonc12	107*	96*	-14	107*	94*	126*	109*
Fc1ccc(NC(=S)Nc2nccs2)cc1	49	46*	-8	53*	2	62*	78*
Cc1ccc(NC(=O)COc2ccc(Br)cc2CO)cc1S(=O)(=O)N1CCOCC1	-4	-3	1	-17	1	.	.
COc1ccc(NC(=S)NNc2ccc([N+](=O)[O-])cc2S(=O)(=O)Nc2ccc(C)cc2C)cc1	77*	1	0	49*	14	.	56*
SMILES	CCR6 antag	APJ antagonist	APJ ag	CXCR6 block	EBI2 block	APJ antag conf	CXCR6 confirm	others
COCCCN(Cc1ccco1)C(=O)c1cc2c(s1)-c1ccc(Cl)cc1S(=O)(=O)C2	4	-6	4	-3	19	.	.
FC(F)Oc1ccccc1/C=N/n1cnc2ccccc21	0	-3	-4	50*	-1	.	8
O=C1C(Cc2ccccc2)Nc2ncnc(N3CCN(c4ccccc4)CC3)c2N1Cc1ccc(Br)cc1 (stereo unspecified)	87*	82*	-12	74*	75*	118*	79*	EBI2 conf=71*;EBI2 ag=-4;bGal cs=41*
C=CCn1c(=O)c2c(nc3n2CC(C)CN3c2cccc(OC)c2)n(C)c1=O (stereo unspecified)	59*	48*	-8	49*	22	77*	51*
CCc1cc2c(=O)[nH]c(-c3ccccn3)nc2s1	87*	78*	-6	49*	50*	70*	69*
Cc1ccc(CN2C(=O)C(Cc3ccccc3)Nc3ncnc(N4CCN(c5ccccc5)CC4)c32)cc1 (stereo unspecified)	80*	74*	-21	74*	60*	111*	72*	EBI2 conf=62*;EBI2 ag=-3;bGal cs=37*
C/C(=N\NC(=O)c1cc2ccccc2cc1O)c1ccccn1	20	44*	-20	18	50*	30	.	EBI2 conf=76*;EBI2 ag=-2;bGal cs=-2
COc1ccccc1C(=O)NNC(=S)NC(=O)c1cccs1	.	42*	-6	53*	3	68*	58*
CN(CC(=O)Nc1c(Cl)cccc1Cl)C(=O)C1=COCCO1	3	2	1	5	-10	.	.

Screening results as filed in PubChem BioAssay.
